From ChEMBL document CHEMBL3046392, “Antifungal activities of N-arylbenzenesulfonamides against phytopathogens and control efficacy on wheat leaf rust and cabbage club root diseases” (Biosci Biotechnol Biochem, 2002)
Values after ≈ are worked out from the molar mass of the structure shown.

How the values were obtained:
Assay type in all cases: functional
[1] = system: Rhizoctonia solani; experiment: Antifungal activity against Rhizoctonia solani assessed as mycelial growth inhibition after 2 to 6 days; details: read-out: ED50 (the source's name)
Procedure, shortened: (§1)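 Serially diluted compound was mixed into 1/5-strength PDA plates at […]. A 5-mm agar plug of each fungus was placed at the plate centre, with three replicate plates per concentration per fungus. Plates were incubated at 25 °C for 2–6 days, radial growth was measured, and ED₅₀ for mycelial growth inhibition was derived by probit analysis.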

[2] = system: Pyricularia grisea; experiment: Antifungal activity against Magnaporthe grisea infected on compound pre-treated rice seedlings at second-leaf stage assessed as rice blast disease control values at 50 ug/ml measured after 5 days post fungal inoculation
Procedure, shortened: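 Rice seedlings grown in greenhouse pots at 25±5 °C, sprayed with compound in water+methanol (95+5) containing Tween 20 (250 mg/l) as wetting agent, left 24 h, then inoculated with M. grisea. Disease severity read as percentage infected leaf area 5 days after inoculation. Control value (%) = 100 × (untreated severity − treated severity)/untreated severity.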

[3] = system: Botrytis cinerea; experiment: Antifungal activity against Botryotinia fuckeliana infected compound pre-treated tomato seedlings at second-leaf stage assessed as tomato gray mould disease control values at 50 ug/ml measured after 3 to 4 days post fungal inoculation
Procedure, shortened: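 Greenhouse-grown potted tomato seedlings at second-leaf stage were sprayed with compound in water+methanol (95+5) with Tween 20 (250 mg/l), left 24 h, then spray-inoculated with B. cinerea spore suspension. Plants were kept in the dark at 25 °C, 100% RH. Severity was scored after 3–4 days, and control value = 100 × (untreated − treated severity)/untreated severity.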

[4] = system: Phytophthora capsici; experiment: Antifungal activity against Phytophthora capsici infected on compound pre-treated tomato seedlings at second-leaf stage assessed as tomato late blight disease control values at 50 ug/ml measured after 3 to 4 days post fungal inoculation
[5] = system: Plasmodiophora brassicae; experiment: Antifungal activity against Plasmodiophora brassicae in cabbage seedlings transplanted after soil infestation with fungus followed by compound application to soil assessed as cabbage club root disease control efficacy at 19 ug/ml measured after 35 days post fungal inoculation
Procedure, shortened: (§2)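 Soil was inoculated with P. brassicae spore suspension (2×10⁶ spores/ml), then cabbage seedlings were transplanted. 10 ml of each compound solution was applied to assess disease suppression. Disease severity was assessed 35 days after inoculation, with control value calculated relative to untreated plants.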

[6] = system: Blumeria hordei; experiment: Antifungal activity against Blumeria graminis f. sp. hordei infected compound pre-treated barley seedlings at first-leaf stage assessed as barley powdery mildew disease control values at 50 ug/ml measured after 7 days post fungal inoculation
Procedure, shortened: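 Pot-grown barley seedlings at first-leaf stage were sprayed with compound dissolved in water+methanol (95+5) containing Tween 20 (250 mg/l), left 24 h, then inoculated with the powdery mildew fungus. Control value = 100 × (untreated − treated severity)/untreated severity.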

[7] = system: Plasmodiophora brassicae; experiment: Antifungal activity against Plasmodiophora brassicae in cabbage seedlings transplanted after soil infestation with fungus followed by compound application to soil assessed as cabbage club root disease control efficacy at 500 ug/ml measured after 35 days post fungal inoculation; procedure, shortened: as §2
[8] = system: Botrytis cinerea; experiment: Antifungal activity against Botryotinia fuckeliana assessed as mycelial growth inhibition after 2 to 6 days; details: read-out: ED50 (the source's name); procedure, shortened: as §1
[9] = system: Phytophthora capsici; experiment: Antifungal activity against Phytophthora capsici assessed as mycelial growth inhibition after 2 to 6 days; details: read-out: ED50 (the source's name); procedure, shortened: as §1
[10] = system: Corticium; experiment: Antifungal activity against Corticium sasaki Matsu infected compound pre-treated rice seedlings at third-leaf stage assessed as rice sheath blight disease control values at 50 ug/ml measured after 4 days post fungal inoculation
Procedure, shortened: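 Rice seedlings at third-leaf stage were sprayed with compound in water+methanol (95+5) plus Tween 20 (250 mg/l) and left 24 h. They were inoculated with 7-day-old wheat–rice bran cultures of C. sasaki and held 4 days dark at 25 °C, 100% RH, then 4 days in a growth chamber (25 °C, 100% RH, 12 h light). Control value was calculated from disease severity relative to untreated plants.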

[11] = system: Globisporangium ultimum; experiment: Antifungal activity against Pythium ultimum assessed as mycelial growth inhibition after 2 to 6 days; details: read-out: ED50 (the source's name); procedure, shortened: as §1
[12] = system: Puccinia recondita; experiment: Antifungal activity against Puccinia recondita infected on compound pre-treated wheat seedlings at first-leaf stage assessed as wheat leaf rust disease control values at 50 ug/ml measured after 7 days post fungal inoculation
Procedure, shortened: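 First-leaf wheat seedlings were sprayed with compound in water+methanol (95+5) with Tween 20 (250 mg/l) and left 24 h. They were sprayed with P. recondita spores (0.67 g/l, Tween 20 250 mg/l) and kept 1 day in a moist chamber at 20 °C, then moved to an incubation room. Infected leaf area was rated 7 days post-inoculation and converted to a control value relative to untreated plants.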

[13] = system: Plasmodiophora brassicae; experiment: Antifungal activity against Plasmodiophora brassicae in cabbage seedlings transplanted after soil infestation with fungus followed by compound application to soil assessed as cabbage club root disease control efficacy at 56 ug/ml measured after 35 days post fungal inoculation; procedure, shortened: as §2
[14] = system: Plasmodiophora brassicae; experiment: Antifungal activity against Plasmodiophora brassicae in cabbage seedlings transplanted after soil infestation with fungus followed by compound application to soil assessed as cabbage club root disease control efficacy at 167 ug/ml measured after 35 days post fungal inoculation; procedure, shortened: as §2

Compound: O=[N+]([O-])c1ccc(NS(=O)(=O)c2ccccc2)c(Cl)c1
- EC50 [1]: 14.4 mg/L (≈ 46 µM)
- Activity [2]: 3%
- Activity [3]: 0%
- Activity [4]: 0%
- Efficacy [5]: 17%
- Activity [6]: 2%
- Efficacy [7]: 95%
- EC50 [8]: 28 mg/L (≈ 89.5 µM)
- EC50 [9]: 9 mg/L (≈ 28.8 µM)
- Activity [10]: 0%
- EC50 [11]: 5.4 mg/L (≈ 17.3 µM)
- Activity [12]: 9%
- Efficacy [13]: 83%
- Efficacy [14]: 82%

Compound: O=[N+]([O-])c1ccc(NS(=O)(=O)c2ccccc2)cc1
- EC50 [1]: 42.3 mg/L (≈ 152 µM)
- EC50 [8]: 65.7 mg/L (≈ 236 µM)
- EC50 [9]: 10.3 mg/L (≈ 37 µM)
- EC50 [11]: 6.9 mg/L (≈ 24.8 µM)

Compound: O=S(=O)(Nc1ccc(C(F)(F)F)cc1)c1ccccc1
- EC50 [1]: 24.1 mg/L (≈ 80 µM)
- Activity [2]: 0%
- Activity [3]: 0%
- Activity [4]: 0%
- Efficacy [5]: 0%
- Activity [6]: 0%
- Efficacy [7]: 0%
- EC50 [8]: 14.8 mg/L (≈ 49.1 µM)
- EC50 [9]: 14.6 mg/L (≈ 48.5 µM)
- Activity [10]: 0%
- EC50 [11]: 11.7 mg/L (≈ 38.8 µM)
- Activity [12]: 0%
- Efficacy [13]: 0%
- Efficacy [14]: 0%

Compound: O=[N+]([O-])c1ccc(NS(=O)(=O)c2ccccc2)c(C(F)(F)F)c1
- EC50 [1]: 28.5 mg/L (≈ 82.3 µM)
- EC50 [8]: 33.1 mg/L (≈ 95.6 µM)
- EC50 [9]: 18.5 mg/L (≈ 53.4 µM)
- EC50 [11]: 19.3 mg/L (≈ 55.8 µM)

Compound: O=S(=O)(Nc1ccc(F)c(C(F)(F)F)c1)c1ccccc1
- EC50 [1]: 16.8 mg/L (≈ 52.6 µM)
- EC50 [8]: 10.7 mg/L (≈ 33.5 µM)
- EC50 [9]: 5.6 mg/L (≈ 17.5 µM)
- EC50 [11]: 13.5 mg/L (≈ 42.3 µM)

Compound: O=[N+]([O-])c1cccc(S(=O)(=O)Nc2ccc([N+](=O)[O-])cc2Cl)c1
- EC50 [1]: 34.8 mg/L (≈ 97.3 µM)
- EC50 [8]: 63.6 mg/L (≈ 178 µM)
- EC50 [9]: 7 mg/L (≈ 19.6 µM)
- EC50 [11]: 7.2 mg/L (≈ 20.1 µM)

Compound: O=[N+]([O-])c1cccc(S(=O)(=O)Nc2ccc([N+](=O)[O-])cc2C(F)(F)F)c1
- EC50 [1]: 26.2 mg/L (≈ 67 µM)
- EC50 [9]: 233 mg/L (≈ 595 µM)
- EC50 [11]: 155 mg/L (≈ 397 µM)

Compound: O=[N+]([O-])c1cccc(S(=O)(=O)Nc2ccc(F)c(C(F)(F)F)c2)c1
- EC50 [1]: 6 mg/L (≈ 16.5 µM)
- EC50 [8]: 3.5 mg/L (≈ 9.61 µM)
- EC50 [9]: 60.8 mg/L (≈ 167 µM)
- EC50 [11]: 10.1 mg/L (≈ 27.7 µM)

Compound: O=[N+]([O-])c1ccc(NS(=O)(=O)c2ccc(Cl)c(C(F)(F)F)c2)c(Cl)c1 [FLUSULFAMIDE]
- Efficacy [5]: 0%
- Activity [7]: 62%
- Efficacy [13]: 17%
- Efficacy [14]: 42%

Compound: O=S(=O)(Nc1ccccc1)c1ccccc1 [PHENYL(PHENYLSULFONYL)AMINE]
- EC50 [1]: 68.9 mg/L (≈ 295 µM)
- EC50 [8]: 239 mg/L (≈ 1030 µM)
- EC50 [9]: 66.6 mg/L (≈ 285 µM)
- EC50 [11]: 75.4 mg/L (≈ 323 µM)
